Laboratory results taken from PMC12188530 (RSC Advances, 2025).
≈ marks a conversion by molar mass, not a printed value. Counter-ions that a name gives are not always drawn.

Legend:
[1] = molecular target: T1, S. aureus ATCC 43300 Sortase A (Staphylococcus aureus, UniProt Q2FV99); assay: Sortase A activity assay by FRET; format: biochemical
T1 sequence (Q2FV99 60-206): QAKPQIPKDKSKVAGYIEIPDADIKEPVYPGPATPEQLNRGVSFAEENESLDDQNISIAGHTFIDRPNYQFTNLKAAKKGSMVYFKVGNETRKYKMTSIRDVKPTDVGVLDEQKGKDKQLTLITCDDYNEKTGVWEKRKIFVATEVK

Cytotoxicity assay = format: cell-based; settings: human, HepG2 cells
S. aureus ATCC 43300 [2] = assay: Time-kill kinetics; format: cell-based, Staphylococcus aureus; settings: 2 × MIC; for re-growth of the bacteria: after 24 hours; for log reduction in CFU: within 2 to 4 hours
How it was run: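 Culture grown to OD600 0.5 (5 × 10^8 CFU mL−1), then diluted 1000-fold in CA-MHB. Test compound added at 2 × MIC, with ciprofloxacin (2 × MIC) and untreated controls. Incubated at 37 °C with 200 rpm shaking and sampled at 0, 2, 4, 8, 12 and 24 h. Samples plated on MHA for 24 h at 37 °C, and CFU mL−1 determined. Run in triplicate.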

[3] = tested on: S. aureus ATCC 43300 biofilm; assay: Biofilm growth inhibition assay; format: cell-based, Staphylococcus aureus; settings: at MIC, 24 hours
How it was run: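 S. aureus grown in TSB at 37 °C for 24 h, then diluted 1:100 in TSB with 0.1% glucose. […] Planktonic cells removed, wells PBS-washed, dried 10 min and stained with 0.1% crystal violet (10 min, 25 °C). Stain solubilized in 33% acetic acid (30 min, RT, shaking) and read at A600. Percent inhibition calculated against untreated control, in triplicate with three biological replicates.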

S. aureus ATCC 43300 [4] = assay: MIC and MBC by micro broth dilution; format: cell-based, Staphylococcus aureus
[5] = tested on: S. aureus ATCC 43300 membrane potential; assay: Membrane potential perturbation assay; format: cell-based, Staphylococcus aureus; settings: MIC and 2 × MIC
How it was run: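 Cells pelleted at 2400×g for 10 min and resuspended in PBS at OD600 1.0. DiOC2(3) added to 30 μM final. Cells mixed with test compound at MIC and 2 × MIC. CCCP served as positive control and untreated cells as negative control; n = 3, mean ± SD.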

Sortase A = molecular target: T2, Sortase A (Staphylococcus aureus, UniProt Q2FV99); assay: Fluorescence quenching assay; format: binding; settings: compounds 0 to 128 μg mL^−1
T2 sequence (Q2FV99 60-206): T1 sequence (Q2FV99 60-206)

[6] = tested on: S. aureus ATCC 43300 invasion in macrophage (THP1); assay: Macrophage invasion assay; format: cell-based, Staphylococcus aureus; settings: THP1, MIC and 2 × MIC
S. aureus ATCC 43300 [7] = assay: Thigh infection in a neutropenic mouse; format: in vivo; settings: BALB/C mice, group n = 4, 100 mg kg^−1 oral
How it was run: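 Female BALB/c mice, 6–8 weeks old, n = 4 per group, made neutropenic with cyclophosphamide i.p. (150 mg kg−1 on day −4, 100 mg kg−1 on day −1). Right thigh infected i.m. with 5 × 10^5 CFU per mouse. At 4 h, test compound given orally at 100 mg kg−1, alongside vancomycin 100 mg kg−1 oral and a sunflower oil vehicle group. At 24 h, thighs homogenized in PBS and CFU plated on MHA, in triplicate per mouse.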

[8] = Staphylococcus aureus, ATCC43300, 18 h
[9] = Staphylococcus aureus, ATCC43300, 18 h, S. aureus ATCC 43300, MHB, 37 °C, 18 hours

SMILES	inhibition at 128 µg/mL [1] [%]	viability at 24 h, 1 × MIC (Cytotoxicity assay) [%]	log reduction in colony-forming units (CFU) from the initial inoculum (S. aureus ATCC 43300 [2]) [log]	time within which the bacteria were eliminated (S. aureus ATCC 43300 [2]) [h]	biofilm growth inhibition [3] [%]	MBC (S. aureus ATCC 43300 [4]; [8]) [µg/mL]	MIC (S. aureus ATCC 43300 [4]; [9]) [µg/mL]	re-growth of the bacteria (S. aureus ATCC 43300 [2])	inhibitory activity against the enzyme (in words) ([1]; FRET assay)	membrane potential disruption [5]	dose-dependent quenching of Sortase A fluorescence intensity (Sortase A)	MIC (S. aureus ATCC 43300 [4]; S. aureus ATCC 43300, MHB, 37 °C, 18 hours) [µg/mL]	MIC (S. aureus ATCC 43300 [4]; [8]) [µg/mL]	S. aureus ATCC 43300 invasion of macrophages [6]	death during the experiment (S. aureus ATCC 43300 [7])	viability at 24 h, 2 × MIC (Cytotoxicity assay) [%]	log reduction in CFU (S. aureus ATCC 43300 [2]) [log]	% inhibition ([1]; concentration 128 μg mL^−1) [%]
CCOC(=O)C1=C(COCCN)NC(C)=C(C(=O)OC)C1c1ccccc1Cl (centres unmarked) [Amlodipine besylate]	57	60	≥ 3	4 to 24	40	128	64	–	–	–	–	–	–	–	–	–	–	–
CN(C)CCCN1c2ccccc2Sc2ccc(Cl)cc21 [Chlorpromazine hydrochloride]	49	28	≥ 3	8 to 12	93	–	32	re-growth of the bacteria was observed after 24 hours	–	–	–	–	–	–	–	–	–	–
CN(C)C(=O)C(CCN1CCC(O)(c2ccc(Cl)cc2)CC1)(c1ccccc1)c1ccccc1 [Loperamide hydrochloride]	–	84	≥ 3	8 to 12	95	128	32	re-growth of the bacteria was observed after 24 hours	except loperamide hydrochloride	significant reduction only at 2 × MIC	except loperamide hydrochloride	64	–	–	–	–	–	–
c1ccc2c(c1)Sc1ccccc1N2CC1CN2CCC1CC2 (centres unmarked) [Mequitazine]	64	30	≥ 3	12 to 24	95	128 (≈ 397 µM)	–	–	–	–	–	–	64 (≈ 198 µM)	–	–	–	–	–
CN1CCN(CCCN2c3ccccc3Sc3ccc(Cl)cc32)CC1 [Prochlorperazine dimaleate]	–	86	–	–	67	–	32	re-growth of the bacteria was observed after 24 hours	–	–	–	–	–	successfully reduced MRSA invasion of macrophages at 2 × MIC	One BALB/C died during the experiment	~50	~2	–
O.O=c1c(O)c(-c2ccc(O)c(O)c2)oc2cc(O)cc(O)c12 [Quercetin hydrate]	–	–	–	–	–	–	–	–	–	–	–	–	–	–	–	–	–	73
CN(C)CCCN1c2ccccc2Sc2ccc(C(F)(F)F)cc21 [Triflupromazine hydrochloride]	48	63	–	–	19	–	32	re-growth of the bacteria was observed after 24 hours	–	–	–	–	–	–	–	–	~2	–
